In ChEMBL document CHEMBL2150917, “Lignopurines: a new family of hybrids between cyclolignans and purines. Synthesis and biological evaluation” (2012):
Activity calls are given as the source filed them. The calls are words filed in the database; no cut-off is given here.

Key:
MDA-MB-231 = test: Growth inhibition of human MDA-MB-231 cells after 72 hrs by SRB assay; type: functional; conditions: MDA-MB-231, 72 h
Outline: (§1)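 Cells seeded at 5×10^3/well in RPMI and attached for 18 h drug-free. Samples added in DMSO/H2O 3:7 for 72 h exposure. Cells then fixed with cold TCA for 60 min at 4 °C, stained with 0.4% SRB in 1% acetic acid for 10 min, stain solubilized in Tris and read at 490 nm. GI50 from 100×[(T−T0)/(C−T0)]=50; mean of triplicates.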

HT-29 = test: Growth inhibition of human HT-29 cells after 72 hrs by SRB assay; type: functional; conditions: HT-29, 72 h; outline: as §1
A549 = test: Growth inhibition of human A549 cells after 72 hrs by SRB assay; type: functional; conditions: A549, 72 h; outline: as §1
HeLa [1] = test: Induction of cell cycle arrest in human HeLa cells assessed as accumulation at G2/M phase at 1 uM after 24 hrs by propidium iodide staining-based FACS flow cytometry; type: functional
Outline: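 Mycoplasma-negative HeLa cells in DMEM with 10% heat-inactivated FCS, 2 mM L-glutamine, penicillin/streptomycin, 37 °C, 5% CO2; exposed to 1 µM for 24 h alongside untreated controls. 3–5×10^5 cells fixed overnight in 70% ethanol at 4 °C, PBS-washed, 1 h with 1 mg/mL RNase A plus 20 µg/mL propidium iodide at room temperature; flow cytometry for % G2/M; three independent experiments.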

HeLa [2] = test: Disruption of microtubule network in human HeLa cells at 1 uM after 24 hrs by DAPI staining-based confocal laser scanning microscopy relative to control; type: cell-based
Outline: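 HeLa cells in DMEM with 10% heat-inactivated FCS, 2 mM L-glutamine, penicillin/streptomycin, 37 °C, 5% CO2, grown on poly-L-lysine coverslips; 1 µM, 24 h. Fixed in 4% paraformaldehyde in HPEM (pH 6.6), 0.5% Triton X-100 permeabilized, anti-alpha-tubulin mouse mAb (1:150), Cy2 anti-mouse IgG, DAPI nuclei; confocal imaging versus untreated cells; at least three experiments.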

Row | GI50 (MDA-MB-231) [nM] | GI50 (HT-29) [nM] | GI50 (A549) [nM] | SMILES | Activity (HeLa [1]) | Activity (HeLa [2])
1 | 1800 | 740 | 660 | COc1cc([C@@H]2c3cc4c(cc3C=C(C=O)[C@H]2C(=O)OCCCCCCBr)OCO4)cc(OC)c1OC |  | 
2 | 5100 | 1200 | 1200 | CCCNc1ncnc2c1ncn2CCCCCCOC(=O)[C@@H]1C(C=O)=Cc2cc3c(cc2[C@H]1c1cc(OC)c(OC)c(OC)c1)OCO3 | Active | Active
3 | 700 | 77 | 85 | COc1cc([C@@H]2c3cc4c(cc3C=C(C=O)[C@H]2C(=O)OCc2ccc(CBr)cc2)OCO4)cc(OC)c1OC |  | 
4 | 3700 | 1700 | 1200 | COc1cc([C@@H]2c3cc4c(cc3C=C(C=O)[C@H]2C(=O)OCCCCCCn2cnc3ncnc(Cl)c32)OCO4)cc(OC)c1OC | Active | Active
5 | 1300 | 630 | 580 | CCCNCC1=Cc2cc3c(cc2[C@@H](c2cc(OC)c(OC)c(OC)c2)[C@@H]1C(=O)OCc1ccc(Cn2cnc4c(Cl)ncnc42)cc1)OCO3 |  | 
6 | 7200 | 9400 | 2200 | COc1cc([C@@H]2c3cc4c(cc3[C@@H](O[C@@H]3O[C@@H]5CO[C@@H](C)O[C@H]5[C@H](O)[C@H]3O)[C@H]3COC(=O)[C@H]23)OCO4)cc(OC)c1O [ETOPOSIDE] |  | 
7 | 3500 | 2200 | 2300 | CCCNCC1=Cc2cc3c(cc2[C@@H](c2cc(OC)c(OC)c(OC)c2)[C@@H]1C(=O)OCCCCCCn1cnc2c(Cl)ncnc21)OCO3 |  | 
8 | 740 | 90 | 59 | CCC/N=C/C1=Cc2cc3c(cc2[C@@H](c2cc(OC)c(OC)c(OC)c2)[C@@H]1C(=O)OCc1ccc(Cn2cnc4c(Cl)ncnc42)cc1)OCO3 |  | 
9 | 130 | 140 | 190 | COc1cc([C@@H]2c3cc4c(cc3C=C(C=O)[C@H]2C(=O)OCCCBr)OCO4)cc(OC)c1OC |  | 
10 | 810 | 51 | 29 | COc1cc([C@@H]2c3cc4c(cc3C=C(C=O)[C@H]2C(=O)OCc2ccc(Cn3cnc5c(Cl)ncnc53)cc2)OCO4)cc(OC)c1OC | Active | Active
11 | 2400 | 530 | 310 | COc1cc([C@@H]2c3cc4c(cc3C=C(C=O)[C@H]2C(=O)OCCCCCCn2cnc3cncnc32)OCO4)cc(OC)c1OC | Active | Active
12 | 5000 | 2100 | 2000 | COc1cc(-c2c(C(=O)OCCCn3cnc4c(Cl)ncnc43)c(C=O)cc3cc4c(cc23)OCO4)cc(OC)c1OC | Active | Active
13 | 350 | 160 | 250 | COc1cc([C@@H]2c3cc4c(cc3[C@H](O)[C@@H](CO)[C@H]2C(=O)OCCCCCCBr)OCO4)cc(OC)c1OC |  | 
14 | 2400 | 910 | 750 | COc1cc([C@@H]2c3cc4c(cc3C=C(C=O)[C@H]2C(=O)OCCCn2cnc3c(Cl)ncnc32)OCO4)cc(OC)c1OC | Active | Active
15 | 7700 | 710 | 790 | COc1cc([C@@H]2c3cc4c(cc3C=C(C=O)[C@H]2C(=O)OCCCn2cnc3cncnc32)OCO4)cc(OC)c1OC | Active | Active
16 | 3100 | 770 | 400 | COc1cc([C@@H]2c3cc4c(cc3C=C(C=O)[C@H]2C(=O)OCCCCCCn2cnc3c(Cl)ncnc32)OCO4)cc(OC)c1OC | Active | Active
17 | 160 | 140 | 140 | COc1cc([C@@H]2c3cc4c(cc3[C@H](O)[C@@H](CO)[C@H]2C(=O)OCCCBr)OCO4)cc(OC)c1OC |  | 

Row | SMILES | GI50 (MDA-MB-231) [nM] | GI50 (HT-29) [nM] | GI50 (A549) [nM] | Activity (HeLa [1]) | Activity (HeLa [2])
18 | COC(=O)[C@@H]1C(C=O)=Cc2cc3c(cc2[C@H]1c1cc(OC)c(OC)c(OC)c1)OCO3 [PODOPHYLLIC ALDEHYDE] | 200 | 39 | 60 |  | 
